Screening data (PubChem)
RGS4 block: human RGS4 inhibition | P49798 | HEK293 M3R/RGS4 inducible, Fluo-4 calcium flux; active compounds read high; triggered by carbachol at its EC20 | B-score at 10 µM | 310,000 compounds, 0.45% hits | AID 463165;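 active = B-score, a plate-corrected calcium signal, over three deviations above library mean, with baseline fluorescence within five deviations of library mean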;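 note: RGS4 expression induced by doxycycline in cells with stable M3 receptor; B-score is computed from the integrated fluorescence ratio over baseline after carbachol; higher B-score means a larger calcium signal and so more RGS4 inhibition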
MrgX1 allo act: human MrgX1 positive allosteric modulation, primary screen; Q96LB2; MrgX1-HEK293, Fluo-4 calcium flux, FDSS; active compounds read high; B-score at 10 µM; 310,000 compounds, 0.63% hits; AID 588675;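 active = plate-corrected calcium response at least 3 library SD above typical, normal starting fluorescence, not activating the receptor alone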;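 note: compound read alongside a low EC10 to EC30 dose of BAM8-22 agonist; peak minus trough fluorescence over baseline measured at the second addition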
Target sequence (Q96LB2 whole entry, looked up): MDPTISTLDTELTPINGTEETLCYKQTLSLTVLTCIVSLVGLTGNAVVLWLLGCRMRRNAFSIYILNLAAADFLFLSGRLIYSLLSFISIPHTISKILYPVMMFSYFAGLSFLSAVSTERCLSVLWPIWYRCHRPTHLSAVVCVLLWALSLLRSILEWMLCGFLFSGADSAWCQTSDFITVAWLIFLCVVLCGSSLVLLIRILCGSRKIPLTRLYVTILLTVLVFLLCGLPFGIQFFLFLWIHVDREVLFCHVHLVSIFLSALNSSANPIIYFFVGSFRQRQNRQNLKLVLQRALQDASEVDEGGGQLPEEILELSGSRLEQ
MrgX1 antag: blocks BAM8-22 activation of human MrgX1 receptor. 310,000 compounds, 1.3% hits. AID 588676. MRGX1-HEK293 calcium flux, Fluo-4, BAM8-22 antagonism; active compounds read low. Q96LB2. B-score at 10 µM;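 active = calcium-response B-score plate-corrected more than 3 library SD below zero, starting fluorescence within 5 deviations, no agonist response on first addition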;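 note: peak minus trough fluorescence over baseline after final BAM8-22 challenge near maximal dose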
MrgX1 ag: human MrgX1 receptor agonism, primary screen. B-score at 10 µM. 310,000 compounds, 0.44% hits. MrgX1-HEK293 cells, Fluo-4 calcium fluorescence, agonist mode; active compounds read high. Q96LB2. AID 588627;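 active = calcium response B-score plate-corrected fluorescence ratio at least 3 library SD, with starting fluorescence B-score inside 5 SD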
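Test system: Stable human MrgX1 HEK293 cell line | Schedule: Overnight plating before 1 h dye loading | Read-out basis: Baseline-normalised fluorescence change ratio, B-scored | Detection: Kinetic calcium dye fluorescence, Fluo-4 NW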
RGS4 pot: RGS4 potentiation or activation | HEK293 M3R/inducible RGS4, carbachol calcium flux Fluo4; active compounds read low | B-score at 10 µM | 310,000 compounds, 0.92% hits | AID 463111;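 active = B-score of the integrated calcium signal more than 4 SD below the library mean, with starting fluorescence not abnormally high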;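 note: negative B-score means reduced calcium response which marks RGS4 activation or potentiation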
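Test system: HEK293 cells with stable M3R and inducible RGS4; also added: carbachol at ECmax as muscarinic agonist stimulus; schedule: dye loading 30 min 37 °C, buffer rest 30 min RT; technique: kinetic calcium fluorescence imaging with Fluo4-AM dye, 2 µM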
Starred values were filed as active, the others as inactive; i = inactive; . = no result given. Shown are actives, neighbours in structure and some others; about 3.5% of the full set was active somewhere.

SMILES | RGS4 block | MrgX1 allo act | MrgX1 antag | MrgX1 ag | RGS4 pot
Cc1cc2occ(CC(=O)NC3(C)CCS(=O)(=O)C3)c2cc1C (stereo not given) | i | i | i | i | i
COc1cccc(CNc2ccc(F)c([N+](=O)[O-])c2)c1O | i | 18.5* | i | i | i
Nc1ccc(N=Nc2ccccc2)c2cccnc12 | 4.96* | i | i | i | i
COc1ccc(C(=O)Cc2ccc3c(c2)OCO3)c(O)c1 | i | i | i | i | i
Cn1ncc(Br)c1C(=O)NC1CCCCCCC1 | i | . | . | . | i
CC(C)C[C@H](NC(=O)c1[nH]cnc1C(=O)Nc1ccccc1)C(=O)OC(C)(C)C | i | i | i | i | i
CCc1ccc(NC(=O)C2CCCN2c2nn3c(=O)cc(C)nc3s2)cc1 (stereo not given) | i | i | i | i | i
Cc1cc(C)c2nc(N3C(=O)C(O)=C(C(=O)c4ccco4)C3c3ccco3)sc2c1 (stereo not given) | i | i | i | i | -7.94*
COc1ccc(Cl)cc1NC(=O)C1COc2ccccc2O1 (stereo not given) | i | i | i | i | i
COC(=O)CSc1nc(C)cc(C(F)(F)F)c1C#N | i | i | i | i | i
O=C(CN1C(=O)/C(=C\c2ccc(F)cc2)Oc2ccccc21)NCc1ccco1 | i | i | i | i | i
CC(/C=N/NC(=O)c1ccc2nc(C)[nH]c2c1)=C\c1ccccc1 | i | 6.69* | i | i | i
COc1ccc(CN2C(=O)c3ccccc3C(/C=N/OCc3ccc(Cl)cc3)C2=O)cc1 (stereo not given) | i | i | i | 37.7* | i
CN1CCN(C(c2cccc(Cl)c2)c2ccccc2Cl)CC1 (stereo not given) | i | i | i | i | -7.98*
O=C(O)c1ccc(/C=N/NC(=O)C2CC2(c2ccccc2)c2ccccc2)cc1 (stereo not given) | i | i | -5.71* | i | i
COc1cc(CNc2ccc(C(=O)O)cc2)cc(Br)c1OCC(=O)NC(C)(C)C | i | i | -5.31* | i | i
Cc1cccc(-n2ncc3c(NCc4ccc5c(c4)OCO5)ncnc32)c1 | i | i | i | i | i
CN(C(=O)COC(=O)c1ccccc1Nc1ccccc1)c1c(N)n(Cc2ccccc2)c(=O)[nH]c1=O | i | i | -7* | i | i
CCOc1cc(N(CC)CC)ccc1/C=C(/C#N)c1nc2ccccc2[nH]1 | i | i | i | 78.8* | i
Cc1sc2ncnc(NCC(O)c3ccc([N+](=O)[O-])cc3)c2c1C (stereo not given) | i | i | -5.02* | i | i
CN(C)CCCOc1cccc(Oc2ccccc2)c1 | i | i | i | i | -7.53*
COc1ccc(CCNC(=O)c2cc3c(C)nccc3[nH]c2=O)cc1OC | i | i | i | i | i
C/C(=N/Nc1ccc([N+](=O)[O-])cc1)c1c[nH]c2ccccc12 | i | i | -4.89* | i | i
Cc1cnc(NS(=O)(=O)c2ccccc2)c(C)n1 | i | i | i | i | i
O=C(CN1C(=O)/C(=C/c2c(F)cccc2Cl)Oc2ccccc21)NCc1ccco1 | i | i | -6.56* | i | i
Cc1ccccc1Nc1cc2ccccc2c(=O)[nH]1 | i | i | i | i | i
O=C(N/C(=C\c1cccnc1)C(=O)N1CCOCC1)c1ccco1 | i | i | -4.95* | i | i
CCOC(=O)C(=O)NNc1ccc(Cl)cc1 | i | i | i | i | i
CCN(CC)CCNC(=O)c1ccc(NC(=O)Cc2cccc3ccccc23)cc1 | i | i | i | i | -7.52*
O=C(NCCCN1CCOCC1)C(=O)NCC1OCCCN1S(=O)(=O)c1cc(F)ccc1F (stereo not given) | i | i | i | i | i
